Published values of several laboratories.
Compare with care: the assays were run in different laboratories.
Cell line: 786-0
Observed: cell growth or viability

Compound | test | setting | quantity | result
COc1ccc(-c2ccc(-c3ccc(C(=N)N)nc3)s2)cc1Cl |  |  | GI50 | 2000 nM
CC1=CC(=O)C(C(C)C)=CC1=O | CCK-8 | 48 h | IC50 | 43000 nM
COc1ccc(C(=O)/C=C/c2cc3c(cc2Br)OCO3)cc1S(N)(=O)=O | SRB | 10 µM | inhibition | 140%
S=C([S][Au-][P+](CCCCCC[P+]([Au-][S]C(=S)n1cccn1)(c1ccccc1)c1ccccc1)(c1ccccc1)c1ccccc1)n1cccn1 |  |  | GI50 | 9800 nM
CC(C)c1c(Sc2ccc(C(=O)N[C@@H](CCC(=O)O)C(=O)O)cc2)[nH]c2nc(N)nc(N)c12 |  |  | GI50 | 5580 nM
COc1ccc(C(=O)/C=C/c2ccccc2Br)cc1S(N)(=O)=O | SRB | 48 h | GI50 | 1800 nM
Cc1cc(C)n(C(=S)[S][Au][PH](CCCCCC[PH]([Au][S]C(=S)n2nc(C)cc2C)(c2ccccc2)c2ccccc2)(c2ccccc2)c2ccccc2)n1 |  |  | GI50 | 3100 nM
COc1cc(-c2ccc(-c3ccc(C(=N)N)nc3)s2)cc(OC)c1OC |  |  | GI50 | 2120 nM
COc1cccc(Oc2ccccc2NC(=O)CNC(=O)c2cccc3ccccc23)c1 | SRB | 48 h | GI50 | 490 nM
CC(=O)O[C@H]1C(=O)[C@@]2(C)[C@H]([C@H](OC(=O)c3ccccc3)[C@]3(O)C[C@H](OC(=O)[C@H](O)[C@@H](NC(=O)c4ccccc4)c4ccccc4)C(C)=C1C3(C)C)[C@]1(OC(C)=O)CO[C@@H]1C[C@@H]2O |  | 110 h | IC50 | 5 nM
CCCc1c(Sc2ccc(C(=O)N[C@@H](CCC(=O)O)C(=O)O)cc2)[nH]c2nc(N)nc(N)c12 |  |  | GI50 | ≤ 10 nM
